Published values collected from several papers.
Read-out: binding
CDK4 with cyclin D3: Cyclin-dependent kinase 4, with cyclin D3 (CDK4, Homo sapiens, UniProt P11802)
CDK4: Cyclin-dependent kinase 4 (CDK4, Homo sapiens, UniProt P11802)
CDK4 with cyclin D1: Cyclin-dependent kinase 4, with cyclin D1 (CDK4, Homo sapiens, UniProt P11802)

Compound | target | method | tested at | remaining binding [%]
CNS(=O)(=O)c1ccc(Nc2ncc(C(F)(F)F)c(N3CCC[C@](C)(O)C3)n2)c(C)c1 | CDK4 with cyclin D3 | competition with immobilised ligand | 1 µM | 33
COc1ccc2[nH]c3c4[nH]c5ccc(OC)cc5c4c4c(c3c2c1)C(=O)NC4=O | CDK4 |  | 1 µM | 100
COc1ccc2oc(-c3ccc4nc(N)oc4c3)c/c(=N\c3ccccc3NC(=O)CCN)c2c1 | CDK4 with cyclin D3 |  | 1 µM | 93
C1=C/COCc2cc(ccc2OCCN2CCCC2)Nc2nccc(n2)-c2cccc(c2)COC/1 | CDK4 |  | 0.1 µM | 99
C[C@]1(O)CCCN(c2nc(Nc3ccc(S(=O)(=O)N[C@H]4CC[C@H](CN5CCN(c6ccc(C7CCC(=O)NC7=O)cc6F)CC5)CC4)cc3F)ncc2C(F)(F)F)C1 (stereo partly drawn) | CDK4 | competition with immobilised ligand | 1 µM | 97
Cc1ccc(NC(=O)c2ccnc(C(F)(F)F)c2)cc1-c1cc(OCCO)nc(N2CCOCC2)c1 | CDK4 with cyclin D1 |  | 1 µM | 97
Cc1cc(S(=O)(=O)N[C@H]2CC[C@H](CN3CCN(c4ccc(C5CCC(=O)NC5=O)cc4F)CC3)CC2)ccc1Nc1ncc(C(F)(F)F)c(N2CCC[C@](C)(O)C2)n1 (stereo partly drawn) | CDK4 with cyclin D3 | competition with immobilised ligand | 1 µM | 52
CN1CCN(C(=O)c2ccc(NC(=O)Nc3ccc(N(C)c4ccnc(Nc5ccc(CS(C)(=O)=O)cc5)n4)cc3)cc2)CC1 | CDK4 with cyclin D1 |  | 1 µM | 77
CCCCC(=O)Nc1ccc(-c2ccc3ncn(CCC)c(=O)c3c2)cn1 | CDK4 with cyclin D3 | competition with immobilised ligand | 0.5 µM | 95
